Experimental data reported in ChEMBL document CHEMBL4007408, “Identification of Novel Triazole-Based Nicotinamide Phosphoribosyltransferase (NAMPT) Inhibitors Endowed with Antiproliferative and Antiinflammatory Activity” (J Med Chem, 2017).
pEC50, pIC50: −log10 of the molar value. Calls of active or inactive are those of the source. The calls are words filed in the database; no cut-off is given here.

Tests used:
Liver [1] = test: Drug metabolism in human liver microsomes assessed as pyridine N-oxidation after 60 mins in presence of NADPH-regenerating system by LC-UV analysis; format: ADME, microsome; conditions: 1 h
How it was run: (§1)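 Metabolites were characterized by LC-ESI-MSn on supernatants of 60 min, 37 °C incubations. Each used 50 μM substrate with rat or human liver microsomes (1.0 mg/ml protein) in 50 mM Tris-HCl pH 7.4 with 3.3 mM MgCl2, 1% acetonitrile and an NADPH-regenerating system. Reactions were quenched with cold acetonitrile and centrifuged.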

Mus musculus [2] = test: In vivo inhibition of NAMPT in DNBS-induced BALB/c mouse colitis model assessed as reduction in loss of body weight at 20 mg/kg, ip bid administered for 3 days post DNBS challenge; format: functional, organism-based
[3] = Half life in athymic Nu/Nu Harlan mouse at 10 mg/kg, iv administered as single dose up to 24 hrs by LC-ESI-MS analysis; format: ADME, organism-based; conditions: in vivo
Mus musculus [4] = test: Downregulation of NAMPT expression in DNBS-induced BALB/c mouse colitis model at 20 mg/kg, ip bid administered for 3 days post DNBS challenge by Western blot analysis; format: functional, organism-based
Fibrosarcoma cell = test: Antitumor activity against mouse fibrosarcoma cells allografted in athymic nu/nu Harlan mouse
[5] = Apparent aqueous solubility of the compound; format: physicochemical; conditions: buffer
How it was run: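 Kinetic solubility was measured by filtration. Compound from a 10 mM DMSO stock was diluted in PBS pH 7.4 to nominal 500 and 200 μM, shaken 90 min at room temperature and filtered. Filtrate was diluted 4:1 with acetonitrile and absorbance read at 260/280 nm. Concentration came from a calibration curve (3.13–500 μM in 80:20 PBS/acetonitrile, 5% DMSO; r2 >0.85) × 1.25. Run in duplicate.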

Mus musculus [6] = test: In vivo inhibition of NAMPT in DNBS-induced BALB/c mouse colitis model assessed as reduction in neutrophil infiltration by measuring myeloperoxidase levels at 20 mg/kg, ip bid administered for 3 days post DNBS challenge by ELISA; format: functional, organism-based
A2780 [7] = test: Antitumor activity against human A2780 cells xenografted in athymic nu/nu Harlan mouse assessed as reduction in tumor growth at 10 mg/kg, ip bid administered for 8 consecutive days; format: functional, organism-based
[8] = Drug metabolism in human liver microsomes assessed as mixed function oxidase mediated compound degradation after 60 mins in presence of NADPH-regenerating system by LC-UV analysis; format: ADME; conditions: 1 h
How it was run: (§2)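 Substrate at 50 μM final, with rat or human liver microsomes at 1.0 mg/ml protein, in 50 mM Tris-HCl pH 7.4. Mix held 3.3 mM MgCl2, 1% acetonitrile and an NADPH-regenerating system (1.3 mM β-NADP, 3.3 mM glucose 6-phosphate, 0.4 U/ml G6PDH). Shaken 60 min at 37 °C, stopped with ice-cold acetonitrile. LC-UV gave % residual substrate versus a no-microsome control, mean of two replicates.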

Liver [9] = test: Stability in Wistar Han rat liver microsomes after 60 mins by LC-ESI-MS analysis; format: ADME, microsome; conditions: 1 h
Mammary cancer cell = test: Antitumor activity against mouse mammary cancer cells allografted in athymic nu/nu Harlan mouse
Mus musculus [10] = test: In vivo inhibition of NAMPT in DNBS-induced BALB/c mouse colitis model assessed as reduction in mucosal congestion at 20 mg/kg, ip bid administered for 3 days post DNBS challenge; format: functional, organism-based
Mus musculus [11] = test: In vivo inhibition of NAMPT in DNBS-induced BALB/c mouse colitis model assessed as reduction in hemorrhagic ulcerations at 20 mg/kg, ip bid administered for 3 days post DNBS challenge; format: functional, organism-based
[12] = AUC in athymic Nu/Nu Harlan mouse at 10 mg/kg, iv administered as single dose up to 24 hrs by LC-ESI-MS analysis; format: ADME, organism-based; design: time < 24 hr, dose 10 mg/kg, route intravenous; conditions: in vivo
Mus musculus [13] = test: In vivo inhibition of NAMPT in DNBS-induced BALB/c mouse colitis model assessed as reduction in erosion at 20 mg/kg, ip bid administered for 3 days post DNBS challenge; format: functional, organism-based
Liver [14] = test: Drug metabolism in Wistar Han rat liver microsomes assessed as pyridine N-oxidation after 60 mins in presence of NADPH-regenerating system by LC-UV analysis; format: ADME, microsome; conditions: 1 h; how it was run: as §1
Mus musculus [15] = test: Antiinflammatory activity of DSS-induced […] mouse colitis model assessed as improved general condition at 20 mg/kg administered daily for 7 days post DSS challenge; format: functional, organism-based
SH-SY5Y = test: Cytotoxicity against human SH-SY5Y cells assessed as reduction in cell viability after 56 hrs by MTT assay; format: functional, cell-based; conditions: Homo sapiens, SH-SY5Y, 56 h; read-out: EC50
Mus musculus [16] = test: Antiinflammatory activity of DSS-induced […] mouse colitis model assessed as disease activity index at 20 mg/kg administered daily for 7 days post DSS challenge (reference value: 6); format: functional
[17] = Drug metabolism in human liver microsomes assessed as mixed function oxidase mediated compound cleavage by measuring compound remaining after 60 mins in presence of NADPH-regenerating system by LC-UV analysis; format: ADME; conditions: read-out: Stability; how it was run: as §2
Mus musculus [18] = test: Antiinflammatory activity of DSS-induced […] mouse colitis model assessed as reversion of changes in colon length at 20 mg/kg administered daily for 7 days post DSS challenge; format: functional, organism-based
Mus musculus [19] = test: Antiinflammatory activity of DSS-induced […] mouse colitis model assessed as reduction in loss of body weight at 20 mg/kg administered daily for 7 days post DSS challenge; format: functional, organism-based
Liver [20] = test: Stability in human liver microsomes after 60 mins by LC-ESI-MS analysis; format: ADME, microsome; conditions: 1 h
[21] = Drug metabolism in Wistar Han rat liver microsomes assessed as mixed function oxidase mediated compound cleavage by measuring compound remaining after 60 mins in presence of NADPH-regenerating system by LC-UV analysis; format: ADME; conditions: read-out: Stability; how it was run: as §2
Mus musculus [22] = test: Antiinflammatory activity of DSS-induced […] mouse colitis model assessed as reduction in neutrophil infiltration by measuring myeloperoxidase levels at 20 mg/kg administered daily for 7 days post DSS challenge by ELISA; format: functional, organism-based
[23] = Clearance in athymic Nu/Nu Harlan mouse at 10 mg/kg, iv administered as single dose up to 24 hrs by LC-ESI-MS analysis; format: ADME, organism-based; conditions: in vivo
[24] = molecular target: Nicotinamide phosphoribosyltransferase (Mus musculus, UniProt Q99KQ4); test: Inhibition of recombinant mouse NAMPT expressed in bacterial expression system using nicotinamide as substrate after 1 hr by fluorescence based NMNAT-3 enzyme coupled assay; conditions: read-out: IC50
Nicotinamide phosphoribosyltransferase (Mus musculus, UniProt Q99KQ4), sequence (Q99KQ4 whole entry): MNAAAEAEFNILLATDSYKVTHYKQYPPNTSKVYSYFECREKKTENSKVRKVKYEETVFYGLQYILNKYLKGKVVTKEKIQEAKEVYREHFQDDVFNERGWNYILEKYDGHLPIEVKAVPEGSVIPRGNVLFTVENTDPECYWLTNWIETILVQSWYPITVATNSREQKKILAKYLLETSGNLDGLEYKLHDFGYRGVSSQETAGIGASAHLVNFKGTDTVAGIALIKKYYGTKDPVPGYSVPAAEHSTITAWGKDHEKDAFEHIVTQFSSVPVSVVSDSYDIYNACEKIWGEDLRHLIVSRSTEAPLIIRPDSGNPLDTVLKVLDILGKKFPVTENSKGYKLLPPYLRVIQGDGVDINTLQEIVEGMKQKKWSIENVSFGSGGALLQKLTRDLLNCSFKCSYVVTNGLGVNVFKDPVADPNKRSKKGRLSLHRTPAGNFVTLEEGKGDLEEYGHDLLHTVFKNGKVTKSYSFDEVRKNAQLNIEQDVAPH

[25] = Volume of distribution in athymic Nu/Nu Harlan mouse at 10 mg/kg, iv administered as single dose up to 24 hrs by LC-ESI-MS analysis; format: ADME, organism-based; conditions: in vivo
A2780 [26] = test: Cytotoxicity against human A2780 cells assessed as reduction in cell viability; format: functional, cell-based
Mus musculus [27] = test: Toxicity in athymic nu/nu Harlan mouse xenografted with human A2780 cells assessed as body weight loss at 10 mg/kg, ip bid administered for 8 consecutive days measured through out study; format: organism-based; conditions: in vivo
[28] = molecular target: Nicotinamide phosphoribosyltransferase (Homo sapiens, UniProt P43490); test: Inhibition of NAMPT in human Jurkat T cells assessed as reduction in NAD levels; format: cell-based
Nicotinamide phosphoribosyltransferase (Homo sapiens, UniProt P43490), sequence (P43490 whole entry): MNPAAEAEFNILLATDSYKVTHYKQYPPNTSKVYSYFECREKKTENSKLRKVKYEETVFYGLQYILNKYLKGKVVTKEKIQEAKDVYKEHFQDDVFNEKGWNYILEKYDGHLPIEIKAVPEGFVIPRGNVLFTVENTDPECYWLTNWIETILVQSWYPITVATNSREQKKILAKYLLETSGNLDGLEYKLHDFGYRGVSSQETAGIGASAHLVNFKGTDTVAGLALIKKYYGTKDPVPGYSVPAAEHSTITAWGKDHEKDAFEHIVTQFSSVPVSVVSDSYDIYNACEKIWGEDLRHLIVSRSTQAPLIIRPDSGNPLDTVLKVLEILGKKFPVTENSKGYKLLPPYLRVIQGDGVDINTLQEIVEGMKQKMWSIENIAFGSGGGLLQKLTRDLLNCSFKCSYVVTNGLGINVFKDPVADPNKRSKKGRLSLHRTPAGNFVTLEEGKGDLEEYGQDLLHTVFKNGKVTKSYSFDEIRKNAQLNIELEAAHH

Mus musculus [29] = test: Drug metabolism in athymic Nu/Nu Harlan mouse blood assessed as N-oxide metabolite formation at 10 mg/kg, iv administered as single dose up to 24 hrs by LC-ESI-MS analysis; format: ADME, organism-based; conditions: in vivo
[30] = Drug metabolism in Wistar Han rat liver microsomes assessed as mixed function oxidase mediated compound degradation after 60 mins in presence of NADPH-regenerating system by LC-UV analysis; format: ADME; conditions: 1 h; how it was run: as §2
Liver [31] = test: Stability in human liver microsomes assessed as mixed function oxidase mediated compound cleavage after 60 mins in presence of NADPH-regenerating system by LC-UV analysis; format: ADME, microsome; conditions: 1 h; how it was run: as §2
[32] = Stability in Wistar Han rat liver microsomes assessed as mixed function oxidase mediated compound cleavage after 60 mins in presence of NADPH-regenerating system by LC-UV analysis; format: ADME; conditions: 1 h; how it was run: as §2
Liver [33] = test: Drug metabolism in Wistar Han rat liver microsomes assessed as aliphatic hydroxylation of paraffin linkers by LC-ESI-MS or LC-UV analysis; format: ADME, microsome; how it was run: as §1
Liver [34] = test: Drug metabolism in human liver microsomes assessed as aromatic hydroxylation of biphenyl moiety by LC-ESI-MS or LC-UV analysis; format: ADME, microsome; how it was run: as §1
Liver [35] = test: Drug metabolism in Wistar Han rat liver microsomes assessed as aromatic hydroxylation of biphenyl moiety by LC-ESI-MS or LC-UV analysis; format: ADME, microsome; how it was run: as §1
Liver [36] = test: Drug metabolism in human liver microsomes assessed as oxidative N-dealkylation by LC-ESI-MS or LC-UV analysis; format: ADME, microsome; how it was run: as §1
Liver [37] = test: Drug metabolism in Wistar Han rat liver microsomes assessed as oxidative N-dealkylation by LC-ESI-MS or LC-UV analysis; format: ADME, microsome; how it was run: as §1
Liver [38] = test: Drug metabolism in human liver microsomes assessed as aliphatic hydroxylation of paraffin linkers by LC-ESI-MS or LC-UV analysis; format: ADME, microsome; how it was run: as §1
Liver [39] = test: Drug metabolism in human liver microsomes assessed as compound hydrolysis by measuring 8-(4-(pyridin-3-yl)-1H-1,2,3-triazol-1-yl)octanoic acid formation after 60 mins by LC-ESI-MS analysis; format: ADME, microsome
How it was run: (§3)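 Hydrolytic metabolites were identified by LC-ESI-MSn after 60 min at 37 °C. Incubations used 50 μM substrate with rat or human liver microsomes (1.0 mg/ml) in 50 mM Tris-HCl pH 7.4, 3.3 mM MgCl2 and 1% acetonitrile. Samples without the NADPH-regenerating system were also run, and residual substrate in them was measured.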

Liver [40] = test: Drug metabolism in Wistar Han rat liver microsomes assessed as compound hydrolysis by measuring 2-aminobiphenyl formation after 60 mins by LC-ESI-MS analysis; format: ADME, microsome; conditions: 1 h; how it was run: as §3
Liver [41] = test: Drug metabolism in Wistar Han rat liver microsomes assessed as compound hydrolysis by measuring 8-(4-(pyridin-3-yl)-1H-1,2,3-triazol-1-yl)octanoic acid formation after 60 mins by LC-ESI-MS analysis; format: ADME, microsome; how it was run: as §3
Liver [42] = test: Drug metabolism in human liver microsomes assessed as compound hydrolysis by measuring 2-aminobiphenyl formation after 60 mins by LC-ESI-MS analysis; format: ADME, microsome; conditions: 1 h; how it was run: as §3

Drug metabolism (Liver [1])	half-life [3]	solubility [5]	Stability (Liver [9])	AUC at 24 h [12]	Drug metabolism (Liver [14])	remaining at 1 h [17]	Stability (Liver [20])	remaining at 1 h [21]	pIC50 [24]	SMILES	inhibition (Mus musculus [2])	inhibition (Mus musculus [4])	Activity (Fibrosarcoma cell)	inhibition (Mus musculus [6])	inhibition (A2780 [7])	Activity (Mammary cancer cell)	inhibition (Mus musculus [10])	inhibition (Mus musculus [11])	inhibition (Mus musculus [13])	pEC50 (SH-SY5Y)	other results
Metabolite_Detected	1.89 h	Insoluble	Stable	859 ng·h/mL	Metabolite_Detected	49%	Stable	31%	8.42	c1ccc(-c2ccccc2OCCCCCCn2cc(-c3cccnc3)nn2)cc1	Active	Active	Active	Active	Active	Active	Active	Active	Active	8.28	Drug metabolism [8]: Metabolite_Detected; Activity (Mus musculus [15]): Active; Activity_index (Mus musculus [16]): 2.5; Activity (Mus musculus [18]): Active; Activity (Mus musculus [19]): Active; Activity (Mus musculus [22]): Active; clearance [23]: 194 mL/min/kg; Vd [25]: 31.8 L/kg; pIC50 (A2780 [26]): 8.52; Activity (Mus musculus [27]): Non-Toxic; pIC50 [28]: 8.17; Drug metabolism (Mus musculus [29]): Metabolite_Notdetected; Drug metabolism [30]: Metabolite_Detected
Metabolite_Detected	0.37 h	Soluble	Stable	6470 ng·h/mL	Metabolite_Detected	92%	Stable	62%	8.31	O=C(/C=C/c1cccnc1)NCCCCC1CCN(C(=O)c2ccccc2)CC1 [DAPORINAD]	Active	Active	Active	Active	Active	Active	Active	Active	Active	8.47	Stability (Liver [31]): Stable; Stability [32]: Stable; clearance [23]: 22.8 mL/min/kg; Vd [25]: 0.8 L/kg; pIC50 (A2780 [26]): 8.38; Activity (Mus musculus [27]): Non-Toxic; Drug metabolism (Mus musculus [29]): Metabolite_Detected
–	–	–	Stable	–	–	88%	Stable	45%	8.51	O=C(NCCCCCCCn1cc(-c2cccnc2)nn1)c1ccccc1-c1ccccc1	–	–	–	–	–	–	–	–	–	8.24	Drug metabolism (Liver [33]): Metabolite_Detected; Stability (Liver [31]): Stable; Drug metabolism (Liver [34]): Metabolite_Detected; Drug metabolism (Liver [35]): Metabolite_Detected; Drug metabolism (Liver [36]): Metabolite_Detected; Drug metabolism (Liver [37]): Metabolite_Detected; Stability [32]: Stable; Drug metabolism (Liver [38]): Metabolite_Detected; pIC50 [28]: 8.31
–	–	–	–	–	–	45%	–	26%	–	O=C(CCCCCCCn1cc(-c2cccnc2)nn1)Nc1ccccc1-c1ccccc1	–	–	–	–	–	–	–	–	–	–	Drug metabolism (Liver [39]): Metabolite_Detected; Drug metabolism (Liver [40]): Metabolite_Detected; Drug metabolism (Liver [41]): Metabolite_Detected; Drug metabolism (Liver [42]): Metabolite_Detected
